The values that follow come from ChEMBL document CHEMBL3259723, “Membrane active vancomycin analogues: a strategy to combat bacterial resistance” (J Med Chem, 2014).

The source made the active and inactive calls. The rule behind the calls is not given here.

Data set [1] concerns Staphylococcus aureus. In words: Antibacterial activity against vancomycin-intermediate-resistant Staphylococcus aureus assessed as growth inhibition by broth microdilution method. The data set is classed as functional. Summed up: (§1)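 Broth microdilution per CLSI; compounds serially diluted in sterile water, added to bacteria at 10^5 CFU/mL (diluted from 6 h cultures). Incubated at 37 °C, OD600 read. Triplicate wells, experiment done at least twice. Mean OD plotted against concentration and fitted sigmoidally; MIC taken where OD matches the no-bacteria control.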
A general note: Dilution methods test growth across graded concentrations, often in twofold steps.

Data set [2] deals with Staphylococcus aureus. In words: Antibacterial activity against methicillin-resistant Staphylococcus aureus ATCC 33591 assessed as leakage of intracellular potassium ion at 10 uM measured for 10 mins by PBFI-AM dye-based spectrofluorometric analysis relative to control. It counts as functional. Summed up:
(§2)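 Mid-log (6 h) cells washed twice and resuspended in 10 mM HEPES pH 7.2 with 0.5% glucose. Signal stabilized 60 s at RT, then 1 μM PBFI-AM added and a 2 min baseline recorded before compound.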

Data set [3] concerns Staphylococcus aureus. In words: Antibacterial activity against methicillin-resistant Staphylococcus aureus ATCC 33591 assessed as induction of cytoplasmic membrane permeabilization at 10 uM measured for 10 mins by propidium iodide uptake assay. The data set is classed as functional, organism-based. Summed up: (§3)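 Mid-log (6 h) cells harvested at 4 °C, washed and resuspended in PBS pH 7.2. Compound added to cells with 10 μM propidium iodide. Fluorescence (ex 535/em 617 nm) monitored 10 min at RT; the rise in PI fluorescence taken as inner membrane permeabilization.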

Data set [4] has as its system Enterococcus faecium. In words: Antibacterial activity against vancomycin-sensitive Enterococcus faecium ATCC 19634 assessed as growth inhibition by broth microdilution method. It counts as functional. Summed up: (§4)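 Broth microdilution per CLSI; compounds serially diluted in autoclaved water. Bacteria grown 6 h in suitable media, diluted to 10⁵ CFU/mL; compound added to bacterial suspension, incubated at 37 °C, OD600 read. Triplicate wells, experiment done at least twice; mean OD versus concentration sigmoidally fitted, MIC taken where OD equals no-bacteria control.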

Data set [5] deals with Enterococcus faecium. In words: Antibacterial activity against vancomycin-resistant VanA phenotype of Enterococcus faecium ATCC 51559 assessed as induction of cytoplasmic membrane permeabilization at 10 uM measured for 10 mins by propidium iodide uptake assay. It counts as functional, organism-based. A digest of the protocol: as §3
For data set [6], the system named is Staphylococcus aureus. In words: Antibacterial activity against methicillin-sensitive Staphylococcus aureus MTCC 737 assessed as growth inhibition by broth microdilution method. It counts as functional. A digest of the protocol: as §4
Data set [7] has as its system Enterococcus faecium. In words: Antibacterial activity against vancomycin-resistant VanA phenotype of Enterococcus faecium ATCC 51559 assessed as induction of membrane depolarization at 10 uM measured for 10 mins by DiSC3(5) dye-based spectrofluorometric analysis. It counts as functional, organism-based. A digest of the protocol:
(§5)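 Membrane potential assay with DiSC3(5): dye added to cells until maximal uptake, seen as a fluorescence minimum (about 10 min). Compounds then added and depolarization followed as the fluorescence increase over a further 10 min.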

Data set [8] concerns Staphylococcus aureus. In words: Bactericidal activity against methicillin-resistant Staphylococcus aureus ATCC 33591 infected in 90% human whole blood at 3.6 uM after 3 hrs. The data set is classed as functional, organism-based. A digest of the protocol:
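MRSA (30 μL of 10^6 CFU/mL in 0.9% saline) mixed with compound at 3.6 μM and 270 μL fresh human whole blood. Incubated 3 h at 37 °C.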

For data set [9], the system named is Staphylococcus aureus. In words: Ratio of MIC for methicillin-resistant Staphylococcus aureus ATCC 33591 measured after 52 serial passages to MIC for methicillin-resistant Staphylococcus aureus ATCC 33591. It counts as functional. Summed up: (§6)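 Serial passage: the MIC assay is run against MRSA, then cells from the one-half-MIC well of the previous assay are harvested and inoculated into fresh yeast-dextrose broth for the next MIC assay after 24 h incubation. Repeated for […] passages; MIC plotted against passage number and fold increase in MIC determined.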

In data set [10] the test system is Staphylococcus aureus. In words: Bacteriostatic activity against methicillin-resistant Staphylococcus aureus ATCC 33591 measured over 24 hrs. It counts as functional, organism-based. A digest of the protocol: (§7)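 MRSA in yeast-dextrose broth, starting inoculum 1.6 × 10^8 CFU/mL. […] Samples taken at 0, 1, 2, 3, 6 and 24 h, diluted 10-fold serially in saline and plated on yeast-dextrose agar. Colonies counted after 24 h at 37 °C; log10 CFU/mL reported.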

For data set [11], the system named is Staphylococcus aureus. In words: Antibacterial activity against methicillin-resistant Staphylococcus aureus ATCC 33591 assessed as growth inhibition measured after 20 serial passages. The data set is classed as functional, organism-based. Summed up:
as §6

Data set [12] deals with Staphylococcus aureus. In words: Antibacterial activity against methicillin-resistant Staphylococcus aureus ATCC 33591 assessed as induction of membrane depolarization at 10 uM measured for 10 mins by DiSC3(5) dye-based spectrofluorometric analysis. It counts as functional, organism-based. Summed up:
as §5

Data set [13] relates to Enterococcus faecium. In words: Antibacterial activity against vancomycin-resistant VanA phenotype of Enterococcus faecium ATCC 51559 assessed as growth inhibition by broth microdilution method. The data set is classed as functional. A digest of the protocol: as §1
For data set [14], the system named is Staphylococcus aureus. In words: Antibacterial activity against methicillin-resistant Staphylococcus aureus ATCC 33591 infected in CD-1 mouse neutropenic thigh infection model assessed as reduction of bacterial burden in thigh at 12 mg/kg, iv bid administered as 12 hrs interval measured after 24 hrs. It counts as functional, organism-based. More on the design: dose 12 mg/kg. Summed up: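 Neutropenic mouse thigh model: about 50 μL MRSA inoculum injected into the thigh. About 1 h later, iv treatment twice at 12 h intervals with saline, vancomycin or compound at 12 mg/kg. At 24 h, thigh homogenate dilutions plated and incubated overnight at 37 °C; titer expressed as log10 CFU/g thigh.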

The test system of data set [15] is Staphylococcus aureus. In words: Antibacterial activity against methicillin-resistant Staphylococcus aureus ATCC 33591 assessed as growth inhibition by broth microdilution method. It counts as functional. A digest of the protocol:
as §1

Data set [16] relates to Staphylococcus aureus. In words: Antibacterial activity against methicillin-resistant Staphylococcus aureus ATCC 33591 assessed as induction of cytoplasmic membrane permeabilization measured within 5 mins by propidium iodide uptake assay. It counts as functional, organism-based. Summed up:
as §3

For data set [17], the system named is Enterococcus faecium. In words: Antibacterial activity against vancomycin-resistant VanA phenotype of Enterococcus faecium ATCC 51559 assessed as induction of membrane depolarization measured at < 3 mins by DiSC3(5) dye-based spectrofluorometric analysis. The data set is classed as functional, organism-based. Summed up: as §5
In data set [18] the test system is Staphylococcus aureus. In words: Antibacterial activity against methicillin-resistant Staphylococcus aureus ATCC 33591 assessed as growth inhibition measured after 52 serial passages. The data set is classed as functional, organism-based. Summed up:
as §6

Another data set concerns HeLa. In words: Cytotoxicity against human HeLa cells assessed as cell survival up to 100 uM after 24 hrs by MTT assay. The data set is classed as cell-based. A digest of the protocol:
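HeLa cells grown in DMEM with 10% FBS to 70–80% confluency, then exposed to serially diluted compounds for 24 h at 37 °C, 5% CO2. MTT (5 mg/mL solution) added for 3 h, formazan dissolved in DMSO, A570 read. Survival calculated relative to untreated and 10% Triton X-100 controls.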

Data set [19] has as its system Staphylococcus aureus. In words: Bactericidal activity against methicillin-resistant Staphylococcus aureus ATCC 33591 assessed as log10 reduction of bacterial count at 6 times MIC measured over 24 hrs. It counts as functional. A digest of the protocol:
as §7

A short description of data set [20]: Hemolytic activity in human RBC up to 1000 uM after 1 hr. The settings on record: erythrocyte. The data set is classed as ADME, cell-based. A digest of the protocol: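 Centrifuged, supernatant A540 read. Controls: no compound and 1 vol % Triton X-100 (100% lysis); % hemolysis = (A − A0)/(Atotal − A0) × 100.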
The test system of data set [21] is Staphylococcus aureus. In words: Antibacterial activity against methicillin-resistant Staphylococcus aureus ATCC 33591 assessed as induction of membrane depolarization measured at < 3 mins by DiSC3(5) dye-based spectrofluorometric analysis. It counts as functional, organism-based. Summed up: as §5
For data set [22], the system named is Enterococcus faecium. In words: Antibacterial activity against vancomycin-resistant VanA phenotype of Enterococcus faecium ATCC 51559 assessed as leakage of intracellular potassium ion at 10 uM measured for 10 mins by PBFI-AM dye-based spectrofluorometric analysis. The data set is classed as functional, organism-based. Summed up: as §2
The subject of data set [23] is Staphylococcus aureus. In words: Bactericidal activity against methicillin-resistant Staphylococcus aureus ATCC 33591 assessed as log10 reduction of bacterial count at MIC measured over 24 hrs. It counts as functional. Summed up: as §7
The subject of data set [24] is Enterococcus faecium. In words: Potency index, ratio of dalbavancin MIC90 to compound MIC for vancomycin-resistant VanA phenotype of Enterococcus faecium ATCC 51559. The data set is classed as functional.
The nature of data set [25]: Hemolytic activity in human RBC up to 100 uM after 1 hr. Particulars: erythrocyte. It counts as ADME, cell-based. A digest of the protocol:
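Incubated 1 h at 37 °C, then centrifuged and supernatant A540 read. % hemolysis calculated against no-compound wells and 1 vol% Triton X-100 wells taken as 100% lysis.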

Consider `CN[C@H](CC(C)C)C(=O)N[C@H]1C(=O)N[C@@H](CC(N)=O)C(=O)N[C@H]2C(=O)N[C@H]3C(=O)N[C@H](C(=O)N[C@H](C(=O)O)c4cc(O)cc(O)c4-c4cc3ccc4O)[C@H](O)c3ccc(c(Cl)c3)Oc3cc2cc(c3O[C@@H]2O[C@H](CO)[C@@H](O)[C@H](O)[C@H]2O[C@H]2C[C@](C)(N)[C@H](O)[C@H](C)O2)Oc2ccc(cc2Cl)[C@H]1O` [VANCOMYCIN], for which the MIC in the data set on Staphylococcus aureus [1] was determined as 13 µM; in the data set on Enterococcus faecium [4] it was 0.6 µM; in the data set with Staphylococcus aureus [6] it was 0.63 µM; in the data set on Enterococcus faecium [13], 750 µM; in the data set with Staphylococcus aureus [15], 0.63 µM. Further, the Activity is 100% in the data set with Staphylococcus aureus [2] and “Dose-dependent effect” in the data set with Staphylococcus aureus [10]. Besides, the outcome in the data set with Staphylococcus aureus [3], with Enterococcus faecium [5], in the data set with Enterococcus faecium [7] and in the data set with Staphylococcus aureus [12] was inactive. The outcome with Staphylococcus aureus [8], in the data set with Staphylococcus aureus [11] and in the data set with Staphylococcus aureus [14] was Active. Moreover, the Ratio in the data set with Staphylococcus aureus [9] is >20.
As to `CCCCCCCC[N+](C)(C)CCCNC(=O)[C@H]1NC(=O)[C@H]2NC(=O)[C@H](NC(=O)[C@@H]3NC(=O)[C@H](CC(N)=O)NC(=O)[C@H](NC(=O)[C@@H](CC(C)C)NC)[C@H](O)c4ccc(c(Cl)c4)Oc4cc3cc(c4O[C@@H]3O[C@H](CO)[C@@H](O)[C@H](O)[C@H]3O[C@H]3C[C@](C)(N)[C@H](O)[C@H](C)O3)Oc3ccc(cc3Cl)[C@H]2O)c2ccc(O)c(c2)-c2c(O)cc(O)cc21.O=C([O-])C(F)(F)F`, the Activity entry in the data set with Staphylococcus aureus [16] is “Dose-dependent effect”; in the data set on Enterococcus faecium [17] it was “Dose-dependent effect”; in the data set on Staphylococcus aureus [2], 43%; in the data set on HeLa, “Non-toxic”; in data set [20], “Non-toxic”; in the data set on Staphylococcus aureus [21], “Dose-dependent effect”. Further, the outcome in the data set on Staphylococcus aureus [18], in the data set on Enterococcus faecium [5], in the data set on Staphylococcus aureus [8], in the data set with Enterococcus faecium [22] and with Staphylococcus aureus [14] was Active. Besides, the MIC turned out to be 0.4 µM with Staphylococcus aureus [1]; 0.15 µM in the data set with Enterococcus faecium [4]; 0.31 µM with Staphylococcus aureus [6]; 12.5 µM in the data set on Enterococcus faecium [13]; 0.31 µM in the data set with Staphylococcus aureus [15]. The log10cfu in the data set on Staphylococcus aureus [19] was 3; with Staphylococcus aureus [23], 8.
As to `CCCCCCCCCCCCCC[N+](C)(C)CCCNC(=O)[C@H]1NC(=O)[C@H]2NC(=O)[C@H](NC(=O)[C@@H]3NC(=O)[C@H](CC(N)=O)NC(=O)[C@H](NC(=O)[C@@H](CC(C)C)NC)[C@H](O)c4ccc(c(Cl)c4)Oc4cc3cc(c4O[C@@H]3O[C@H](CO)[C@@H](O)[C@H](O)[C@H]3O[C@H]3C[C@](C)(N)[C@H](O)[C@H](C)O3)Oc3ccc(cc3Cl)[C@H]2O)c2ccc(O)c(c2)-c2c(O)cc(O)cc21.O=C([O-])C(F)(F)F`, the Activity result in the data set on Staphylococcus aureus [16] is “Dose-dependent effect”; in the data set with Enterococcus faecium [17] it was “Dose-dependent effect”; in the data set with HeLa it was “Non-toxic”; with Staphylococcus aureus [21] it was “Dose-dependent effect”; in [25], “Non-toxic”. For the same compound, the outcome in the data set with Staphylococcus aureus [18], in the data set on Staphylococcus aureus [2], in the data set with Enterococcus faecium [5], with Staphylococcus aureus [8] and in the data set with Enterococcus faecium [22] was Active. Also, the minimal inhibitory concentration (MIC) in the data set with Staphylococcus aureus [1] came out at 0.36 µM; in the data set on Enterococcus faecium [4], 0.12 µM; in the data set with Staphylococcus aureus [6], 1.25 µM; with Enterococcus faecium [13], 0.7 µM; with Staphylococcus aureus [15], 0.65 µM. Moreover, in the data set on Enterococcus faecium [24], the Ratio is 25. Also, the log10cfu in the data set on Staphylococcus aureus [19] and in the data set with Staphylococcus aureus [23] was >5 throughout.

In general, MIC refers to the lowest concentration that inhibits growth of the organism.
